Converted amounts (≈) assume the structure as drawn.
Tests used:
Assay type in all cases: functional, Salmonella enterica subsp. enterica serovar Typhimurium
Salmonella typhimurium [1] = assay: Antimicrobial activity against Salmonella enterica serovar Typhimurium CHS14 tolC::Kan with GyrA D87G mutant
How it was run: (§1)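 MICs measured by broth microdilution on the Sensititre automated system and interpreted by CLSI broth microdilution standards. Ciprofloxacin was also tested by agar dilution, widening the range to 0.0075–128 μg/ml. Quality control strains were E. coli ATCC 25922 and 35218, E. faecalis ATCC 29212, S. aureus ATCC 29213 and P. aeruginosa ATCC 27853.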

Salmonella typhimurium [2] = assay: Antimicrobial activity against Salmonella enterica serovar Typhimurium CHS18 tolC::Kan with GyrA S38F mutation; how it was run: as §1
Salmonella typhimurium [3] = assay: Antimicrobial activity against Salmonella enterica serovar Typhimurium S21 acrAB::Kan
How it was run: (§2)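 MICs by automated broth microdilution panels, interpreted to CLSI broth microdilution standards. Ciprofloxacin additionally tested by agar dilution across 0.0075 to 128 μg/ml. Quality control strains: E. coli ATCC 25922 and 35218, Enterococcus faecalis ATCC 29212, S. aureus ATCC 29213, P. aeruginosa ATCC 27853. Test strains are kanamycin-marked deletion mutants of ground-beef isolate S21.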

Salmonella typhimurium [4] = assay: Antimicrobial activity against Salmonella enterica serovar Typhimurium S21-3 with GyrA S83F, ParC S80I mutation; how it was run: as §1
Salmonella typhimurium [5] = assay: Antimicrobial activity against Salmonella enterica serovar Typhimurium CHS38 acrAB::Kan with GyrA D87G mutation; how it was run: as §1
Salmonella typhimurium [6] = assay: Antimicrobial activity against Salmonella enterica serovar Typhimurium S21-2 tolC::Kan with GyrA S83F, ParC S80I mutation; how it was run: as §1
Salmonella typhimurium [7] = assay: Antimicrobial activity against Salmonella enterica serovar Typhimurium CS3 gyrA+ with GyrA S83F, D87N, ParC S80I mutation; how it was run: as §1
Salmonella typhimurium [8] = assay: Antimicrobial activity against Salmonella enterica serovar Typhimurium CHS38 gyrA+ with GyrA D87G mutation; how it was run: as §1
Salmonella typhimurium [9] = assay: Antimicrobial activity against Salmonella enterica serovar Typhimurium S21; how it was run: as §1
Salmonella typhimurium [10] = assay: Antimicrobial activity against Salmonella enterica serovar Typhimurium CHS18 acrAB::Kan with GyrA S38F mutation; how it was run: as §1
Salmonella typhimurium [11] = assay: Antimicrobial activity against Salmonella enterica serovar Typhimurium S21-2 gyrA+ with ParC S80I mutation; how it was run: as §1
Salmonella typhimurium [12] = assay: Antimicrobial activity against Salmonella enterica serovar Typhimurium CS9 tolC::Kan with GyrA S83F, D87N, ParC S80I mutation; how it was run: as §1
Salmonella typhimurium [13] = assay: Antimicrobial activity against Salmonella enterica serovar Typhimurium CS9 gyrA+ with GyrA S83F, D87N, ParC S80I mutation; how it was run: as §1
Salmonella typhimurium [14] = assay: Antimicrobial activity against Salmonella enterica serovar Typhimurium S21-3 acrAB::Kan with GyrA S83F, ParC S80I mutation; how it was run: as §1
Salmonella typhimurium [15] = assay: Antimicrobial activity against Salmonella enterica serovar Typhimurium CHS18 gyrA+ with GyrA S38F mutation; how it was run: as §1
Salmonella typhimurium [16] = assay: Antimicrobial activity against Salmonella enterica serovar Typhimurium S21-2 with GyrA S83F, ParC S80I mutation; how it was run: as §1
Salmonella typhimurium [17] = assay: Antimicrobial activity against Salmonella enterica serovar Typhimurium S21-4 with GyrA S83F, ParC S80I mutation; how it was run: as §1
Salmonella typhimurium [18] = assay: Antimicrobial activity against Salmonella enterica serovar Typhimurium CS3 acrAB::Kan with GyrA S83F, D87N, ParC S80I mutation; how it was run: as §1
Salmonella typhimurium [19] = assay: Antimicrobial activity against Salmonella enterica serovar Typhimurium CS1 acrAB::Kan with GyrA S83F, D87N, ParC S80I mutation; how it was run: as §1
Salmonella typhimurium [20] = assay: Antimicrobial activity against Salmonella enterica serovar Typhimurium S21-4 tolC::Kan with GyrA S83F, ParC S80I mutation; how it was run: as §1
Salmonella typhimurium [21] = assay: Antimicrobial activity against Salmonella enterica serovar Typhimurium S21-1 GyrA S83F mutant; how it was run: as §1
Salmonella typhimurium [22] = assay: Antimicrobial activity against Salmonella enterica serovar Typhimurium S21-3 tolC::Kan with GyrA S83F, ParC S80I mutation; how it was run: as §1
Salmonella typhimurium [23] = assay: Antimicrobial activity against Salmonella enterica serovar Typhimurium CS3 with GyrA S83F, D87N, ParC S80I mutation; how it was run: as §1
Salmonella typhimurium [24] = assay: Antimicrobial activity against Salmonella enterica serovar Typhimurium CS9 with GyrA S83F, D87N, ParC S80I mutation; how it was run: as §1
Salmonella typhimurium [25] = assay: Antimicrobial activity against Salmonella enterica serovar Typhimurium S21-1 gyrA+; how it was run: as §1
Salmonella typhimurium [26] = assay: Antimicrobial activity against Salmonella enterica serovar Typhimurium CHS38 with GyrA D87G mutation; how it was run: as §1
Salmonella typhimurium [27] = assay: Antimicrobial activity against Salmonella enterica serovar Typhimurium S21-4 acrAB::Kan with GyrA S83F, ParC S80I mutation; how it was run: as §1
Salmonella typhimurium [28] = assay: Antimicrobial activity against Salmonella enterica serovar Typhimurium S21-4 gyrA+ with ParC S80I mutation; how it was run: as §1
Salmonella typhimurium [29] = assay: Antimicrobial activity against Salmonella enterica serovar Typhimurium CS9 acrAB::Kan with GyrA S83F, D87N, ParC S80I mutation; how it was run: as §1
Salmonella typhimurium [30] = assay: Antimicrobial activity against Salmonella enterica serovar Typhimurium S21-2 acrAB::Kan with GyrA S83F, ParC S80I mutation; how it was run: as §1
Salmonella typhimurium [31] = assay: Antimicrobial activity against Salmonella enterica serovar Typhimurium CS1 tolC::Kan with GyrA S83F, D87N, ParC S80I mutation; how it was run: as §1
Salmonella typhimurium [32] = assay: Antimicrobial activity against Salmonella enterica serovar Typhimurium CHS38 tolC::Kan with GyrA D87G mutation; how it was run: as §1
Salmonella typhimurium [33] = assay: Antimicrobial activity against Salmonella enterica serovar Typhimurium CHS14 with GyrA D87G mutation; how it was run: as §1
Salmonella typhimurium [34] = assay: Antimicrobial activity against Salmonella enterica serovar Typhimurium S21 gyrA+; how it was run: as §1
Salmonella typhimurium [35] = assay: Antimicrobial activity against Salmonella enterica serovar Typhimurium CHS14 acrAB::Kan with GyrA D87G mutation; how it was run: as §1
Salmonella typhimurium [36] = assay: Antimicrobial activity against Salmonella enterica serovar Typhimurium S21-3 gyrA+ with ParC S80I mutation; how it was run: as §1
Salmonella typhimurium [37] = assay: Antimicrobial activity against Salmonella enterica serovar Typhimurium CS1 gyrA+ with GyrA S83F, D87N, ParC S80I mutation; how it was run: as §1
Salmonella typhimurium [38] = assay: Antimicrobial activity against Salmonella enterica serovar Typhimurium CS3 tolC::Kan with GyrA S83F, D87N, parC S80I mutation; how it was run: as §1
Salmonella typhimurium [39] = assay: Antimicrobial activity against Salmonella enterica serovar Typhimurium S21 tolC::Kan; how it was run: as §2
Salmonella typhimurium [40] = assay: Antimicrobial activity against Salmonella enterica serovar Typhimurium CHS18 with GyrA S38F mutation; how it was run: as §1
Salmonella typhimurium [41] = assay: Antimicrobial activity against Salmonella enterica serovar Typhimurium CHS14 gyrA+ with GyrA D87G mutation; how it was run: as §1
Salmonella typhimurium [42] = assay: Antimicrobial activity against Salmonella enterica serovar Typhimurium CS1 with GyrA S83F, D87N, ParC S80I mutation; how it was run: as §1

## CC(=O)OCC1=C(C(=O)O)N2C(=O)[C@@H](NC(=O)Cc3cccs3)[C@H]2SC1 [CEPHALOTHIN]
Salmonella typhimurium [1]
  MIC: < 2 µg/mL
Salmonella typhimurium [2]
  MIC: 2 µg/mL (≈ 5.04 µM)
Salmonella typhimurium [3]
  MIC: < 2 µg/mL
Salmonella typhimurium [4]
  MIC: > 32 µg/mL
Salmonella typhimurium [5]
  MIC: 8 µg/mL (≈ 20.2 µM)
Salmonella typhimurium [6]
  MIC: 8 µg/mL (≈ 20.2 µM)
Salmonella typhimurium [7]
  MIC: 8 µg/mL (≈ 20.2 µM)
Salmonella typhimurium [8]
  MIC: 16 µg/mL (≈ 40.4 µM)
Salmonella typhimurium [9]
  MIC: < 2 µg/mL
Salmonella typhimurium [10]
  MIC: 2 µg/mL (≈ 5.04 µM)
Salmonella typhimurium [11]
  MIC: > 32 µg/mL
Salmonella typhimurium [12]
  MIC: 8 µg/mL (≈ 20.2 µM)
Salmonella typhimurium [13]
  MIC: 8 µg/mL (≈ 20.2 µM)
Salmonella typhimurium [14]
  MIC: 8 µg/mL (≈ 20.2 µM)
Salmonella typhimurium [15]
  MIC: 4 µg/mL (≈ 10.1 µM)
Salmonella typhimurium [16]
  MIC: > 32 µg/mL
Salmonella typhimurium [17]
  MIC: > 32 µg/mL
Salmonella typhimurium [18]
  MIC: 8 µg/mL (≈ 20.2 µM)
Salmonella typhimurium [19]
  MIC: 8 µg/mL (≈ 20.2 µM)
Salmonella typhimurium [20]
  MIC: 8 µg/mL (≈ 20.2 µM)
Salmonella typhimurium [21]
  MIC: 8 µg/mL (≈ 20.2 µM)
Salmonella typhimurium [22]
  MIC: 8 µg/mL (≈ 20.2 µM)
Salmonella typhimurium [23]
  MIC: 16 µg/mL (≈ 40.4 µM)
Salmonella typhimurium [24]
  MIC: 16 µg/mL (≈ 40.4 µM)
Salmonella typhimurium [25]
  MIC: 8 µg/mL (≈ 20.2 µM)
Salmonella typhimurium [26]
  MIC: 8 µg/mL (≈ 20.2 µM)
Salmonella typhimurium [27]
  MIC: 8 µg/mL (≈ 20.2 µM)
Salmonella typhimurium [28]
  MIC: > 32 µg/mL
Salmonella typhimurium [29]
  MIC: 8 µg/mL (≈ 20.2 µM)
Salmonella typhimurium [30]
  MIC: 8 µg/mL (≈ 20.2 µM)
Salmonella typhimurium [31]
  MIC: 8 µg/mL (≈ 20.2 µM)
Salmonella typhimurium [32]
  MIC: 8 µg/mL (≈ 20.2 µM)
Salmonella typhimurium [33]
  MIC: 4 µg/mL (≈ 10.1 µM)
Salmonella typhimurium [34]
  MIC: < 2 µg/mL
Salmonella typhimurium [35]
  MIC: < 2 µg/mL
Salmonella typhimurium [36]
  MIC: > 32 µg/mL
Salmonella typhimurium [37]
  MIC: 8 µg/mL (≈ 20.2 µM)
Salmonella typhimurium [38]
  MIC: 8 µg/mL (≈ 20.2 µM)
Salmonella typhimurium [39]
  MIC: < 2 µg/mL
Salmonella typhimurium [40]
  MIC: 4 µg/mL (≈ 10.1 µM)
Salmonella typhimurium [41]
  MIC: < 2 µg/mL
Salmonella typhimurium [42]
  MIC: 16 µg/mL (≈ 40.4 µM)
